ChEMBL document CHEMBL5344428, “Discovery, Crystallographic Studies, and Mechanistic Investigations of Novel Phenylalanine Derivatives Bearing a Quinazolin-4-one Scaffold as Potent HIV Capsid Modulators” (J Med Chem, 2023)

Tests used:
[1] = Selectivity index, ratio of CC50 for cytotoxicity against human MT4 cells to EC50 for antiviral activity against HIV1 IIIB infected in human MT4 cells; format: toxicity, cell-based; conditions: read-out: Ratio CC50/EC50
Procedure, shortened: (§1)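 SI is CC50 divided by EC50. CC50 comes from MTT viability of uninfected MT-4 cells. EC50 comes from MTT-read protection of MT-4 cells infected with HIV-1 IIIB or HIV-2 ROD. Each value was run in at least triplicate.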

[2] = Selectivity index, ratio of CC50 for cytotoxicity against human MT4 cells to EC50 for antiviral activity against HIV2 ROD infected in human MT4 cells; format: toxicity, cell-based; conditions: read-out: Ratio CC50/EC50; procedure, shortened: as §1
[3] = Cytotoxicity against human MT4 cells assessed as reduction in cell viability; format: toxicity, cell-based
Procedure, shortened: (§2)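 Uninfected MT-4 cells were exposed to compound, and viability was read by the MTT method. […] Each value was run in at least triplicate and averaged from at least three independent experiments.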

[4] = test system: Human immunodeficiency virus 2; experiment: Antiviral activity against HIV-2 ROD infected in human MT4 cells assessed as protection against virus induced cytopathic effect; format: functional, organism-based; conditions: Human immunodeficiency virus 2, ROD
Procedure, shortened: (§3)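 MT-4 cells were infected with HIV-1 IIIB or HIV-2 ROD, and cell viability was read by MTT. […] Each value was run in at least triplicate and averaged from at least three independent experiments.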

[5] = test system: Human immunodeficiency virus 1; experiment: Antiviral activity against HIV-1 IIIB infected in human MT4 cells assessed as protection against virus induced cytopathic effect; format: functional, organism-based; conditions: Human immunodeficiency virus 1, IIIB; procedure, shortened: as §3
[6] = Selectivity ratio of EC50 for antiviral activity against HIV1 IIIB infected in human MT4 cells to EC50 for antiviral activity against HIV2 ROD infected in human MT4 cells; format: toxicity, cell-based
Procedure, shortened: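 Ratio is EC50 against HIV-1 IIIB divided by EC50 against HIV-2 ROD. Both EC50 values come from MTT-read protection of infected MT-4 cells.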

[7] = test system: Human immunodeficiency virus 2; experiment: Antiviral activity against HIV2 ROD infected in human MT4 cells assessed as reduction in virus induced cytopathic effect measured after 5 days by MTT assay; format: functional, organism-based; conditions: Human immunodeficiency virus 2, ROD, MT4, 120 h; procedure, shortened: as §3
[8] = test system: Human immunodeficiency virus 1; experiment: Antiviral activity against HIV1 IIIB infected in human MT4 cells assessed as reduction in virus induced cytopathic effect measured after 5 days by MTT assay; format: functional, organism-based; conditions: Human immunodeficiency virus 1, IIIB, MT4, 120 h; procedure, shortened: as §3
[9] = test system: MT4; experiment: (§4) Cytotoxicity against human MT4 cells assessed as reduction in cell viability incubated for 5 days by MTT assay; format: toxicity, cell-based; conditions: mt4, 120 h, time 5 day; procedure, shortened: as §2
[10] = Metabolic stability in human liver assessed as intrinsic clearance at 1 uM incubated for 60 mins in presence of NADPH by LC-MS/MS analysis; format: ADME, tissue-based; conditions: read-out: CLH
Procedure, shortened: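 Human liver microsomes were used at a final 0.5 mg protein/mL, incubated 60 min with an NADPH regenerating system. The no-cofactor arm replaced NADPH with buffer. T1/2 came from linear regression of the kinetic data. CLint(mic) = (0.693/T1/2)/mg microsomal protein per mL. CLint(liver) was scaled by mg microsomal protein/g liver and g liver/kg body weight.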

[11] = as §4; format: toxicity, cell-based; conditions: MT4 cells, time 5 day; procedure, shortened: as §2

Row | SMILES | selectivity ratio [1] | selectivity ratio [2] | CC50 [3] | EC50 [4] | EC50 [5] | Ratio EC50 [6] | EC50 [7] | EC50 [8] | CC50 [9] | CLint scaled at 1 µM [10] | CC50 at 120 h [11]
1 | COc1ccc(N(C)C(=O)[C@H](Cc2cc(F)cc(F)c2)NC(=O)CN2CCN(S(=O)(=O)c3ccccc3)CC2)cc1 | 570 | 1140 | 114 µM | 0.1 µM | 0.2 µM | 2 | – | – | – | – | –
2 | COc1ccc(N(C)C(=O)[C@H](Cc2cc(F)cc(F)c2)NC(=O)CN2CCN(S(=O)(=O)c3ccc([N+](=O)[O-])cc3)CC2)cc1 | 14.7 | 30.9 | 14.8 µM | 0.48 µM | 1.01 µM | 2.1 | – | – | – | – | –
3 | COc1ccc(N(C)C(=O)[C@H](Cc2cc(F)cc(F)c2)NC(=O)CN2CCN(S(=O)(=O)c3ccccc3[N+](=O)[O-])CC2)cc1 | 33.4 | 79.7 | 94.9 µM | 1.19 µM | 2.84 µM | 2.39 | – | – | – | – | –
4 | COc1ccc(N(C)C(=O)[C@H](Cc2cc(F)cc(F)c2)NC(=O)CN2CCN(S(=O)(=O)c3ccc(N)cc3)CC2)cc1 | 977 | 2340 | 117 µM | 0.05 µM | 0.12 µM | 2.4 | – | – | – | – | –
5 | COc1ccc(N(C)C(=O)[C@H](Cc2cc(F)cc(F)c2)NC(=O)CN2CCN(S(=O)(=O)c3ccc(F)cc3)CC2)cc1 | 24.3 | 53.3 | 19.2 µM | 0.36 µM | 0.79 µM | 2.19 | – | – | – | – | –
6 | COc1ccc(N(C)C(=O)[C@H](Cc2cc(F)cc(F)c2)NC(=O)CN2CCN(S(=O)(=O)c3ccccc3F)CC2)cc1 | 1000 | 2010 | 181 µM | 0.09 µM | 0.18 µM | 2 | – | – | – | – | –
7 | COc1ccc(N(C)C(=O)[C@H](Cc2cc(F)cc(F)c2)NC(=O)CN2CCN(S(=O)(=O)c3ccc(C)cc3)CC2)cc1 | > 224 | > 1700 | > 204 µM | 0.12 µM | 0.91 µM | 7.58 | – | – | – | – | –
8 | O=C(CN1CCN(S(=O)(=O)c2ccc([N+](=O)[O-])cc2)CC1)N[C@@H](Cc1cc(F)cc(F)c1)c1nc2ccccc2c(=O)n1-c1ccc(S(=O)(=O)N2CCS(=O)(=O)CC2)cc1 | > 45.6 | > 70.6 | – | – | – | 1.54 | 1.97 µM | 3.04 µM | > 139 µM | – | –
9 | COc1ccc(N(C)C(=O)[C@H](Cc2cc(F)cc(F)c2)NC(=O)CN2CCN(S(=O)(=O)c3cccc(F)c3)CC2)cc1 | > 843 | > 1690 | > 202 µM | 0.12 µM | 0.24 µM | 2 | – | – | – | – | –
10 | COc1ccc(N(C)C(=O)[C@H](Cc2cc(F)cc(F)c2)NC(=O)CN2CCN(S(=O)(=O)c3ccc(Cl)cc3)CC2)cc1 | 9.73 | 20.6 | 9.05 µM | 0.44 µM | 0.93 µM | 2.11 | – | – | – | – | –
11 | COc1ccc(N(C)C(=O)[C@H](Cc2cc(F)cc(F)c2)NC(=O)CN2CCN(S(=O)(=O)c3cccc(N)c3)CC2)cc1 | 679 | 987 | 109 µM | 0.11 µM | 0.16 µM | 1.45 | – | – | – | – | –
12 | COc1ccc(N(C)C(=O)[C@H](Cc2cc(F)cc(F)c2)NC(=O)CN2CCN(S(=O)(=O)c3cccc([N+](=O)[O-])c3)CC2)cc1 | 56.3 | 493 | 83.9 µM | 0.17 µM | 1.49 µM | 8.76 | – | – | – | – | –
13 | COc1ccc(N(C)C(=O)[C@H](Cc2cc(F)cc(F)c2)NC(=O)CN2CCN(S(=O)(=O)c3ccccc3N)CC2)cc1 | 122 | 454 | 63.6 µM | 0.14 µM | 0.52 µM | 3.71 | – | – | – | – | –
14 | COc1ccc(N(C)C(=O)[C@H](Cc2cc(F)cc(F)c2)NC(=O)CN2CCN(S(=O)(=O)c3ccc(NC(C)=O)cc3)CC2)cc1 | 436 | 3050 | 91.6 µM | 0.03 µM | 0.21 µM | 7 | – | – | – | – | –
15 | COc1ccc(-n2c([C@H](Cc3ccccc3)NC(=O)CN3CCN(S(=O)(=O)c4ccc([N+](=O)[O-])cc4)CC3=O)nc3ccccc3c2=O)cc1 | > 119 | > 312 | – | – | – | 2.65 | 0.57 µM | 1.51 µM | > 179 µM | – | –
16 | O=C(O)Cc1ccccc1Nc1c(Cl)cccc1Cl [DICLOFENAC] | – | – | – | – | – | – | – | – | – | 280 mL/min/kg | –
17 | COc1ccc(N(C)C(=O)[C@H](Cc2cc(F)cc(F)c2)NC(=O)CN(Cc2ccc(C#N)cc2)C(=O)Cc2ccc(B3OC(C)(C)C(C)(C)O3)cc2)cc1 | 3 | 3 | – | – | – | 1.09 | 16.2 µM | 17.7 µM | – | – | 52.4 µM
18 | COc1ccc(-n2c(SCc3ccccn3)nnc2[C@H](Cc2ccccc2)NC(=O)Cc2c(C)[nH]c3ccccc23)cc1 | 9 | 6 | – | – | – | 0.63 | 4.16 µM | 2.61 µM | – | – | 24.2 µM
19 | COc1ccc(N(C)C(=O)[C@H](Cc2cc(F)cc(F)c2)NC(=O)CN2CCN(C(=O)Cc3c(C)[nH]c4ccccc34)CC2=O)cc1 | 3.69 | 3.91 | – | – | – | 1.06 | 19.7 µM | 20.8 µM | – | – | 76.9 µM
20 | COc1ccc(N(C)C(=O)[C@H](Cc2ccccc2)NC(=O)Cn2ccc(NC(=O)c3ccccc3F)cc2=O)cc1 | 4.55 | 10.3 | – | – | – | 2.26 | 7.92 µM | 17.9 µM | – | – | 81.4 µM
21 | COc1ccc(N(C)C(=O)[C@H](Cc2ccccc2)NC(=O)CN2CCN(C(=O)Cc3c(C)[nH]c4ccccc34)CC2=O)cc1 | 7.73 | 13.9 | – | – | – | 1.84 | 7.74 µM | 14.3 µM | – | – | 108 µM
22 | COc1ccc(-n2c(SCCS(C)(=O)=O)nnc2[C@H](Cc2ccccc2)NC(=O)Cc2c(C)[nH]c3ccccc23)cc1 | 42 | 10 | – | – | – | 0.24 | 16 µM | 3.87 µM | – | – | 162 µM
23 | COc1ccc(N(C)C(=O)[C@H](Cc2cc(F)cc(F)c2)NC(=O)CN2CCN(S(=O)(=O)c3ccc(Br)cc3)CC2)cc1 | 15.4 | 37.8 | 13.2 µM | 0.35 µM | 0.86 µM | 2.46 | – | – | – | – | –
24 | COc1ccc(-n2c(SCc3cncs3)nnc2[C@H](Cc2ccccc2)NC(=O)Cc2c(C)[nH]c3ccccc23)cc1 | 38 | 9 | – | – | – | 0.23 | 3.98 µM | 0.9 µM | – | – | 33.9 µM
25 | COc1ccc(C(=O)Nc2ccn(CC(=O)N[C@@H](Cc3ccccc3)C(=O)N(C)c3ccc(OC)cc3)c(=O)c2)cc1 | 1.79 | 4.98 | – | – | – | 2.78 | 10.7 µM | 29.6 µM | – | – | 53.1 µM
26 | COc1ccc(-n2c([C@H](Cc3cc(F)cc(F)c3)NC(=O)CN3CCN(S(=O)(=O)c4ccc(N)cc4)CC3)nc3cc(S(C)(=O)=O)ccc3c2=O)cc1 | > 236 | > 1040 | – | – | – | 4.53 | 0.15 µM | 0.68 µM | – | – | > 160 µM
27 | COc1ccc(N(C)C(=O)[C@H](Cc2cc(F)cc(F)c2)NC(=O)Cn2ccc(N)cc2=O)cc1 | > 49.6 | > 17.1 | – | – | – | 0.34 | 15.6 µM | 5.36 µM | – | – | > 266 µM
28 | COc1ccc(N(C)C(=O)[C@H](Cc2cc(F)cc(F)c2)NC(=O)CN(CC2CCCCC2)C(=O)Cn2nc(C(F)(F)F)cc2C)cc1 | 2 | 2 | – | – | – | 1.22 | 24.9 µM | 30.3 µM | – | – | 45.7 µM
